Assay results taken from ChEMBL document CHEMBL1126018, “Syntheses and 5-HT2 antagonist activity of bicyclic 1,2,4-triazol-3(2H)-one and 1,3,5-triazine-2,4(3H)-dione derivatives” (J Med Chem, 1992).

Experiments:
[1] = target: T1, Serotonin 2 (5-HT2) receptor (Rattus norvegicus) (UniProt P30994+P08909+P14842); experiment: In vivo inhibitory activity of 10 mg/kg compound in rats against elevation of BP caused by 5-HT (300 ug/kg, iv) through 5-hydroxytryptamine 2 receptor 1 hr after oral administration; type: functional, organism-based; design: dose 10 mg/kg
How it was run: (§1)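 Male SD rats anesthetized with urethane (1 g/kg ip) plus alpha-chloralose (80 mg/kg ip). Carotid arterial catheter to a pressure transducer, venous catheter for injection. After oral drug or vehicle, 5-HT 300 μg/kg iv. The pressor phase following the brief hypotensive phase was measured and expressed as % inhibition, mean ± SEM.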

[2] = target: T2, Adrenergic receptor alpha-1 (Rattus norvegicus) (UniProt P15823+P23944+P43140); experiment: In vivo inhibitory activity in rats against elevation of blood pressure caused by phenylephrine (30 ug/kg, iv) through Alpha-1 adrenergic receptor, after 1 hr oral administration at dose of 10 mg/kg; type: functional, organism-based; design: dose 10 mg/kg
How it was run: (§2)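 Male SD rats under urethane (1 g/kg ip) and alpha-chloralose (80 mg/kg ip). Blood pressure recorded via carotid catheter and transducer, iv dosing via venous catheter. After oral drug or vehicle, phenylephrine 30 μg/kg iv. The pressor rise was expressed as % inhibition, mean ± SEM.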

[3] = target: T3, Serotonin 2 (5-HT2) receptor (Rattus norvegicus, UniProt P30994+P08909+P14842); experiment: (§3) In vitro antagonistic activity against the contraction induced by 5-HT through 5-hydroxytryptamine 2 receptor in rat thoracic aortic strips; type: functional
How it was run: (§4)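 Rat thoracic aortic strips, isometric tension; equilibrated 120 min, primed with 60 mM KCl. Cumulative 5-HT (0.1-100 μM) curve, wash, 1 h later second cumulative 5-HT curve with test drug present. pA2 from the concentration-response curves where blockade is competitive (otherwise noncompetitive); single determination.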

[4] = target: T4, Adrenergic receptor alpha-1 (Rattus norvegicus, UniProt P15823+P23944+P43140); experiment: In vitro antagonistic activity tested against the contraction induced by phenylephrine through Alpha-1 adrenergic receptor in rat thoracic aortic strips; type: functional
T4 sequence (P15823 whole entry): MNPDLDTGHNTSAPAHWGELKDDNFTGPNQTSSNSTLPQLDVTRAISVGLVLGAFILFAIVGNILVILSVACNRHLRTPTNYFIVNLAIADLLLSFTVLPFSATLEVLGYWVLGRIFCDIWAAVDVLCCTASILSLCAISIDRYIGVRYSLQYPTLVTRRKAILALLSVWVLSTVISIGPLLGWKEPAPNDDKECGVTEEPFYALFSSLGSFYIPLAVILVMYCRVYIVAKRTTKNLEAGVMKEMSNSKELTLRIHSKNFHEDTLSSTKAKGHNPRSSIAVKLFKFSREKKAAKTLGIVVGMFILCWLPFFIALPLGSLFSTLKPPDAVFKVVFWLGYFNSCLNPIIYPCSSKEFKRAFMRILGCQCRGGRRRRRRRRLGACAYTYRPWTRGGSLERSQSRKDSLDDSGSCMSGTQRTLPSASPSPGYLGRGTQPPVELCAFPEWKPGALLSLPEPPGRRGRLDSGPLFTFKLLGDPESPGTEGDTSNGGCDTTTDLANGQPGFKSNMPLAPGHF
T4 sequence (P23944 whole entry): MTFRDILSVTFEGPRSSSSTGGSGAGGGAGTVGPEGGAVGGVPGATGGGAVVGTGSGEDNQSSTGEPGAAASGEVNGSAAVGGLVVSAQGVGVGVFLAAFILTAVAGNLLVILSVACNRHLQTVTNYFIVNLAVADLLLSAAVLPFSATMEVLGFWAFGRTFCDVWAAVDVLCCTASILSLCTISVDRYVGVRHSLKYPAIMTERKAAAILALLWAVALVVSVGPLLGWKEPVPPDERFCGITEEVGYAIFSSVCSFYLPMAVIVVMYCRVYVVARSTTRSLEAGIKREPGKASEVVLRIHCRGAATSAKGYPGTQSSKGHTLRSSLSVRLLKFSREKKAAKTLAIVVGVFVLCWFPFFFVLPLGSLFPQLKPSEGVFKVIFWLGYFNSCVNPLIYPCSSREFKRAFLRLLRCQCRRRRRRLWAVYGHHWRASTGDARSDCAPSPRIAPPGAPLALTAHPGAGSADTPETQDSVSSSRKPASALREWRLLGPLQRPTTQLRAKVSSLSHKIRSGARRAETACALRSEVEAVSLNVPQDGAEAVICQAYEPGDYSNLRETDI
T4 sequence (P43140 whole entry): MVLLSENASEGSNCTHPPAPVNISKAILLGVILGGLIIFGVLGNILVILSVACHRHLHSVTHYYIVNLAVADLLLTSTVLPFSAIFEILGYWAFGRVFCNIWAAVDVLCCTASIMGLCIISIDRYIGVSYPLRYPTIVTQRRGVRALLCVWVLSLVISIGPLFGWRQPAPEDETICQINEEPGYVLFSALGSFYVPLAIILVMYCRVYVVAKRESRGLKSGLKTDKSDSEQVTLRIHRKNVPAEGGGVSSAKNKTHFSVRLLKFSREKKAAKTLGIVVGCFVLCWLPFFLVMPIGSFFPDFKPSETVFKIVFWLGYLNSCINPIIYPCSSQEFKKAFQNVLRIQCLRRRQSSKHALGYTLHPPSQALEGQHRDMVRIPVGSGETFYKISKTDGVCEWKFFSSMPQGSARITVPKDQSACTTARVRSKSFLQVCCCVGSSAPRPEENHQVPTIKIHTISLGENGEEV
How it was run: (§5)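 Rat thoracic aortic strips, isometric tension; equilibrated 120 min, primed with 60 mM KCl. Cumulative phenylephrine (0.01-10 μM) curve, wash, 1 h later second cumulative curve with test drug present. pA2 from the concentration-response curves where blockade is competitive (otherwise noncompetitive); single determination.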

[5] = target: T3, Serotonin 2 (5-HT2) receptor; experiment: In vitro antagonistic activity tested against the contraction induced by 5-HT through 5-hydroxytryptamine 2 receptor in rat thoracic aortic strips; type: functional
[6] = target: T1, Serotonin 2 (5-HT2) receptor (Rattus norvegicus); experiment: as §3; type: functional; details: concentration not given here; how it was run: as §4
[7] = target: T1, Serotonin 2 (5-HT2) receptor (Rattus norvegicus); experiment: In vivo inhibitory activity of 10 mg/kg compound in rats against elevation of BP caused by 5-HT (300 ug/kg, iv) through 5-hydroxytryptamine 2 receptor 3h after oral administration; type: functional, organism-based; design: dose 10 mg/kg; how it was run: as §1
[8] = target: T1, Serotonin 2 (5-HT2) receptor (Rattus norvegicus); experiment: In vivo inhibitory activity of 3 mg/kg compound in rats against elevation of BP caused by 5-HT (300 ug/kg, iv) through 5-hydroxytryptamine 2 receptor 1 hr after oral administration; type: functional, organism-based; design: dose 3 mg/kg; how it was run: as §1
[9] = target: T1, Serotonin 2 (5-HT2) receptor (Rattus norvegicus); experiment: In vivo inhibitory activity of 3 mg/kg compound in rats against elevation of BP caused by 5-HT (300 ug/kg, iv) through 5-hydroxytryptamine 2 receptor 3h after oral administration; type: functional, organism-based; design: dose 3 mg/kg; how it was run: as §1
[10] = target: T2, Adrenergic receptor alpha-1 (Rattus norvegicus); experiment: In vivo inhibitory activity in rats against elevation of blood pressure caused by phenylephrine (30 ug/kg, iv) through alpha-1 receptor after 1 hr of oral administration at the dose of 10 mg/kg; type: functional, organism-based; design: dose 10 mg/kg; how it was run: as §2
Mus musculus [11] = experiment: The inhibition of compound was measured for 5 min in head twitches of mice induced by 5-HTP(100 mg/kg, ip) at the dose of 10 mg/kg; type: functional
How it was run: (§6)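 Mice received drug orally 1 h before 5-HTP (100 mg/kg ip). Head twitches were counted for 5 or 8 min, starting 30 min after 5-HTP. Results are % inhibition versus controls (n = 6), with n = 4 per treated dose.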

Mus musculus [12] = experiment: The inhibition of compound was measured for 5 min in head twitches of mice induced by 5-HTP(100 mg/kg, ip) at the dose of 3 mg/kg; type: functional; how it was run: as §6
Mus musculus [13] = experiment: The inhibition of compound was measured for 8 min in head twitches of mice induced by 5-HTP(100 mg/kg, ip) at the dose of 0.3 mg/kg; type: functional; how it was run: as §6
Mus musculus [14] = experiment: The inhibition of compound was measured for 8 min in head twitches of mice induced by 5-HTP(100 mg/kg, ip) at the dose of 1 mg/kg; type: functional; how it was run: as §6
Mus musculus [15] = experiment: The inhibition of compound was measured for 8 min in head twitches of mice induced by 5-HTP(100 mg/kg, ip) at the dose of 0.1 mg/kg; type: functional; how it was run: as §6
[16] = target: T4, Adrenergic receptor alpha-1; experiment: In vitro antagonistic activity against the contraction induced by phenylephrine through alpha-1 receptor in rat thoracic aortic strips; type: functional; how it was run: as §5
[17] = target: T2, Adrenergic receptor alpha-1 (Rattus norvegicus); experiment: In vivo inhibitory activity in rats against elevation of blood pressure caused by phenylephrine (30 ug/kg, iv) through alpha-1 receptor after 3h of oral administration at the dose of 10 mg/kg; type: functional, organism-based; design: dose 10 mg/kg; how it was run: as §2
[18] = target: T2, Adrenergic receptor alpha-1 (Rattus norvegicus); experiment: In vivo inhibitory activity in rats against elevation of blood pressure caused by phenylephrine (30 ug/kg, iv) through Alpha-1 adrenergic receptor after 1 hr of oral administration at the dose of 10 mg/kg; type: functional, organism-based; design: dose 10 mg/kg; how it was run: as §2
Mus musculus [19] = experiment: The inhibition of compound was measured for 5 min in head twitches of mice induced by 5-HTP(100 mg/kg, ip) at the dose of 30 mg/kg; type: functional; how it was run: as §6
[20] = target: T2, Adrenergic receptor alpha-1 (Rattus norvegicus); experiment: In vitro antagonistic activity against the contraction induced by phenylephrine through Alpha-1 adrenergic receptor in rat thoracic aortic strips; type: functional; details: concentration not given here; how it was run: as §5
[21] = tested on: Serotonin 2 (5-HT2) receptor (Rattus norvegicus); experiment: In vivo inhibitory activity in rats against elevation of blood pressure caused by 5-HT (300 ug/kg, iv) through 5-HT2 receptor after 3h of oral administration at the dose of 3 mg/kg
[22] = target: T3, Serotonin 2 (5-HT2) receptor; experiment: In vitro antagonistic activity against the contraction induced by 5-HT through 5-HT2 receptor in rat thoracic aortic strips; type: functional; how it was run: as §4
Mus musculus [23] = experiment: The inhibition of compound was measured for 5 min in head twitches of mice induced by 5-HTP(100 mg/kg, ip) at the dose of 1 mg/kg; type: functional; how it was run: as §6
[24] = target: T1, Serotonin 2 (5-HT2) receptor (Rattus norvegicus); experiment: In vitro antagonistic activity against the contraction induced by 5-HT through 5-hydroxytryptamine 2 receptor in rat thoracic aortic strips; NC=non competitive antagonism; type: functional; details: filed as antagonist; how it was run: as §4
[25] = target: T2, Adrenergic receptor alpha-1 (Rattus norvegicus); experiment: In vitro antagonistic activity against the contraction induced by phenylephrine through Alpha-1 adrenergic receptor in rat thoracic aortic strips; NC = non-competitive inhibition; type: functional; how it was run: as §5

T1 sequence (P08909 whole entry, looked up): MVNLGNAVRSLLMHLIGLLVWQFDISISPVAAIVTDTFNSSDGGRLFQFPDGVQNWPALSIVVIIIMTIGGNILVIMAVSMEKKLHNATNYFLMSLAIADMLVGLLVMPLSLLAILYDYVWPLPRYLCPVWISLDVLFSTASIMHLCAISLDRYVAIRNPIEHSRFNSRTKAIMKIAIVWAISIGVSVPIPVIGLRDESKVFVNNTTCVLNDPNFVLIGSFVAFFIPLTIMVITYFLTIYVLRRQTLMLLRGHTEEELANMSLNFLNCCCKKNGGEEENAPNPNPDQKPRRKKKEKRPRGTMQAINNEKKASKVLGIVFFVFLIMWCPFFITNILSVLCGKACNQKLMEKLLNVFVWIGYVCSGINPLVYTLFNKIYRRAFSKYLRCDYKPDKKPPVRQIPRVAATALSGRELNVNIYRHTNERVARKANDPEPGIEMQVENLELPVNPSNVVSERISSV
T1 sequence (P14842 whole entry, looked up): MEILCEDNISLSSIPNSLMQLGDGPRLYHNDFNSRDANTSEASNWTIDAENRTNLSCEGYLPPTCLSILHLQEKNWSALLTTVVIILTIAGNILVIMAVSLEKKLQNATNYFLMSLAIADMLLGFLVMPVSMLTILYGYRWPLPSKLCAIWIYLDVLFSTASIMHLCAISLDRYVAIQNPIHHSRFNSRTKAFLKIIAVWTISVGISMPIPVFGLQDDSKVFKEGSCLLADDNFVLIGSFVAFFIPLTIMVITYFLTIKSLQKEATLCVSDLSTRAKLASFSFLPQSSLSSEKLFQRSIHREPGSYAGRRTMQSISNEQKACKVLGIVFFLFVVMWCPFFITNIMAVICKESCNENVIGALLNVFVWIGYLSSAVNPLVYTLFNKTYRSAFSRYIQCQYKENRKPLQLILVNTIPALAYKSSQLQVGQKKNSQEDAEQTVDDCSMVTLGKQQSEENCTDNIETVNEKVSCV
T1 sequence (P30994 whole entry, looked up): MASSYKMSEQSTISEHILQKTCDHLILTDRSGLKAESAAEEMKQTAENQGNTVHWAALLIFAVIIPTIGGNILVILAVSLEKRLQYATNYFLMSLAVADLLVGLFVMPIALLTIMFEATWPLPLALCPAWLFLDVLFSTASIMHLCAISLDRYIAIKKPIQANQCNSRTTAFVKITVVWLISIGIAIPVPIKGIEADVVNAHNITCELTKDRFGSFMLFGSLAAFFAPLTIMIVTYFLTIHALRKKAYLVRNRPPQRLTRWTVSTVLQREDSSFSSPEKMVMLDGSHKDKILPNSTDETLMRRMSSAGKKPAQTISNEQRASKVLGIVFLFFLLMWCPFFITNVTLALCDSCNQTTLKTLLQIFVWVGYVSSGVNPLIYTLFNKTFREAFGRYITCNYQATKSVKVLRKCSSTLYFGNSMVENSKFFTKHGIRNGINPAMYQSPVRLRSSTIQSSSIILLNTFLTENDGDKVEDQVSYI

Row | Structure (SMILES) | inhibition [2] [%] | pA2 [4] | inhibition [7] [%] | inhibition [8] [%] | inhibition [9] [%] | inhibition in vivo at 10 mg/kg (Mus musculus [11]) [%] | inhibition in vivo at 3 mg/kg (Mus musculus [12]) [%] | also measured
1 | O=C(c1ccc(Cl)cc1)C1CCN(CCn2nc3n(c2=O)CCCC3)CC1 | 16 | 7.2 | – | – | – | – | – | inhibition [1]: 83%; pA2 [3]: 7.2
2 | O=C(c1ccc(F)cc1)C1CCN(CCn2c(=O)nc3n(c2=O)CCCC3)CC1 | 33 | 6.9 | 90 | 93 | 83 | 80 | 67 | pA2 [5]: 8.1; inhibition [6]: 93%; inhibition [10]: 33%; inhibition in vivo at 0.3 mg/kg (Mus musculus [13]): 59%; inhibition in vivo at 1 mg/kg (Mus musculus [14]): 81%; inhibition in vivo at 0.1 mg/kg (Mus musculus [15]): 49%
3 | O=c1n(CCN2CCC(=C(c3ccc(F)cc3)c3ccc(F)cc3)CC2)nc2n1CCCC2 | – | – | 87 | 76 | 78 | 55 | 13 | pA2 [5]: 8.6; inhibition [6]: 96%; pA2 [16]: 7; inhibition [17]: 4%; inhibition [18]: 14%; inhibition in vivo at 30 mg/kg (Mus musculus [19]): 85%; inhibition [20]: 14%; inhibition [21]: 11%
4 | O=c1n(CCN2CCC(=C(c3ccc(F)cc3)c3ccc(F)cc3)CC2)nc2ccccn12 | 6 | 6.6 | – | – | – | – | – | pA2 [22]: 7; inhibition [1]: 58%
5 | Cc1nc2sccn2c(=O)c1CCN1CCC(=C(c2ccc(F)cc2)c2ccc(F)cc2)CC1 [RITANSERIN] | 7 | 7.5 | – | – | – | 100 | 95 | inhibition in vivo at 1 mg/kg (Mus musculus [23]): 80%
6 | O=C(c1ccc(F)cc1)C1CCN(CCn2c(=O)[nH]c3ccccc3c2=O)CC1 [KETANSERIN] | 91 | 7.8 | 100 | 96 | 84 | 100 | 92 | inhibition [10]: 91%; inhibition in vivo at 0.3 mg/kg (Mus musculus [13]): 88%; inhibition in vivo at 1 mg/kg (Mus musculus [14]): 93%; inhibition in vivo at 0.1 mg/kg (Mus musculus [15]): 49%
7 | O=C(c1ccc(F)cc1)C1CCN(CCn2nc3n(c2=O)CCCCC3)CC1 | – | – | – | – | – | – | – | pA2 [24]: Non-competitive antagonist; pA2 [25]: Non-competitive inhibition
